Assay outcomes as filed in PubChem.
CHRM4 antagonist: CHRM4 antagonism in calcium assay. actives 0.73% (n = 360,000). inhibition, % at 3 µM. CHO-hM4 cells, ACh EC80, Fluo-8 calcium fluorescence. AID 624125. P08173;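 active means inhibition above its plate's cutoff, the mean inhibition of sample wells plus 3 SD, cut at about 27% in these data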;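 further: 0% = acetylcholine EC80 with DMSO and 100% = DMSO without agonist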
M5 PAM: positive allosteric modulators of human muscarinic M5 receptor | P08912 | CHO-K1 hM5, Fluo-8 calcium, ACh EC20 PAM; 0% = ACh EC20, 100% = ACh EC100 | activation, % at 3 µM | actives 0.3% (n = 360,000);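 active means activation above the run cutoff, the mean activation of all test compounds plus 3 SD, cut at about 18% in these data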
Target sequence (P08912 whole entry, looked up): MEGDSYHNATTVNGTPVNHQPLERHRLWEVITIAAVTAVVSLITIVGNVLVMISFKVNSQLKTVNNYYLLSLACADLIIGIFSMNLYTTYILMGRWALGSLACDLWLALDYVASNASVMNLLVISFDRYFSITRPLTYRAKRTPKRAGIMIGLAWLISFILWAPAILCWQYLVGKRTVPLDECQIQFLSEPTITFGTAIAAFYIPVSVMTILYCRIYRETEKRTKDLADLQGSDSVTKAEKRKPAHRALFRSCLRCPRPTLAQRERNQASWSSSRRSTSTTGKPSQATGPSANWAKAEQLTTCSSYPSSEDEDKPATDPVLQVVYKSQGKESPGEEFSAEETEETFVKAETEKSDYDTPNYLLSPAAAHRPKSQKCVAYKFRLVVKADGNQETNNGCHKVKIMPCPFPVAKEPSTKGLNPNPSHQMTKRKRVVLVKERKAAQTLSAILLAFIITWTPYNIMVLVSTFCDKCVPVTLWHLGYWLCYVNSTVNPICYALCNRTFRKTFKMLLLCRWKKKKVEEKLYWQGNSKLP
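Assay system: CHO-K1 hM5 cells. Also added: acetylcholine at EC20 concentration, added after compound. Dosing: 3 µM, single dose. Times: compound preincubation 140 s before EC20 acetylcholine addition. Signal: Fluo-8 calcium fluorescence. Measure: % activation relative to EC20 and EC100 ACh responses. Repeats: singlicate, one well per test compound.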
M5 antag: antagonists of human muscarinic M5 receptor (CHRM5); actives 0.59% (n = 360,000); AID 624040; P08912; CHO-hM5 cells, Fluo-8 calcium fluorescence, ACh EC80; inhibition, % at 3 µM;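 active means inhibition above a per-plate cutoff, the mean of that plate's test compounds plus 3 SD, cut at about 27% in these data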;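 further: 0% = acetylcholine EC80 with DMSO and 100% = DMSO without agonist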
M5 ag: CHRM5 agonism in calcium assay; CHO-K1 hM5 cells, Fluo-8 calcium fluorescence; 0% DMSO wells, 100% maximal acetylcholine response; activation, % at 3 µM; actives 0.19% (n = 360,000);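 active means activation above the run's mean over test compounds plus 3 SD, cut at about 23% in these data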;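 further: signal is peak over basal fluorescence ratio across the kinetic read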
CHRM4 agonist: agonists of human muscarinic M4 receptor (CHRM4) | CHO-K1 hM4/Gqi5, Fluo-8 calcium fluorescence; vehicle 0%, full acetylcholine response 100% | actives 0.14% (n = 360,000) | activation, % at 3 µM | P08173;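 active means activation above the run mean over all test wells plus 3 SD, cut at about 32% in these data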;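 further: peak over basal fluorescence ratio per well then scaled between controls; 0% = DMSO wells and 100% = acetylcholine at EC100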
M4 PAM: CHRM4 positive allosteric modulation | P08173 | CHO-K1 hM4/Gqi5, Fluo-8 calcium fluorescence, ACh EC20; 0% = ACh EC20, 100% = maximal ACh | activation, % at 3 µM | actives 0.4% (n = 360,000) | AID 624126;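 active means activation above its plate's cutoff, the mean activation of sample wells plus 3 SD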
* hit, by the source's call. An excerpt weighted towards active compounds, which were near 1.8% of everything screened.

SMILES | CHRM4 antagonist | M5 PAM | M5 antag | M5 ag | CHRM4 agonist | M4 PAM
CCCCOc1ccc(S(=O)(=O)NC(=O)C2(C)CCN2C(=O)c2c(C)noc2C)cc1 (stereo not given) | -2.8 | 1.4 | -3.5 | 0.2 | 1.0 | 18.8*
CN1CCCN(C(=O)c2ccc(Cl)s2)CC1 | -0.9 | -8.6 | -3.9 | -8.5 | 0.7 | 2.3
COc1ccc(C(C)=O)cc1COC(=O)CSCC(=O)Nc1ccc(C)cc1 | 26.4* | -3.0 | 2.1 | -0.5 | 0.7 | -4.4
O=S(=O)(c1ccc(NC(=S)NCc2cccnc2)cc1)N1CCCCC1 | 37.6* | -26.8 | 18.4 | 1.9 | 31.8 | -14.7
CC1=C(C(=O)N2CCOCC2)CC(CC(=O)NCc2cccs2)C(=O)N1Cc1ccccc1 (stereo not given) | 6.7 | 3.5 | -1.6 | 1.4 | 0.6 | -3.8
C=C(C)COc1ccc(-c2ncnc(C(F)(F)F)c2-c2ccc(OC)cc2)c(O)c1 | 25.2 | -14.2 | 24.5 | -4.9 | 7.5 | -14.7
CC(=O)N1CCOc2ccc(S(=O)(=O)N(C)c3ccc(C)cc3)cc21 | 29.1* | -8.4 | 5.9 | -4.0 | 6.4 | 2.2
CNC(C)C(=O)NC(C(=O)N1CCCC1C(=O)Nc1ccc2ncccc2c1)C(C)C (stereo not given) | -14.3 | 13.5 | -4.8 | 1.7 | -0.5 | 28.9*
Cc1nc2ccccn2c1-c1csc(Nc2cccc(O)c2)n1 | -1.8 | -14.3 | 5.6 | 2.6 | 13.2 | -10.6
O=S(=O)(c1ccccc1)N1CCC(Oc2ccc(-n3cnnn3)cc2)CC1 | 28.2* | -15.2 | 9.4 | 5.5 | 25.9 | -12.4
Cc1nnc(SCCn2c(N3CCC(C)CC3)nc3c2c(=O)[nH]c(=O)n3C)s1 | -6.9 | 2.8 | -9.5 | 2.1 | 1.8 | 10.1
CCCCOC(=O)/C=C/c1c(C)[nH]c(=O)[nH]c1=O | -2.9 | 8.4 | 4.4 | -4.4 | 0.7 | 22.3*
c1ccc(C2[C@H]3CN(CC4CCCCC4)[C@H](c4ccccc4)C34CC2(c2ccccc2)C4)cc1 (stereo not given in full) | 7.3 | 4.6 | -6.2 | -2.8 | 1.9 | -5.3
Cc1cccc(C)c1-n1cccc1/C=C1/C(=N)N2C(=NC1=O)SN=C2S(C)(=O)=O | 8.2 | -18.1 | 18.8 | -9.6 | -0.7 | -11.1
CCCC(CCC)C(=O)Nc1ccc2c(c1)N(C(=O)CN1CCN(C)CC1)c1ccccc1CC2 | 43.8* | -18.6 | 31.0* | -10.8 | 0.8 | -23.9
COc1ccc([C@@H]2CC=C(C(=O)O)[C@H](c3ccc(F)cc3)N2S(=O)(=O)c2ccccc2C)cc1 | -0.4 | 9.0 | 0.7 | -0.6 | 2.9 | 3.2
Cc1ccc(-c2csc(N3CCC[C@@H]3C(=O)NCCn3c(-c4ccncc4)nc4ccccc43)n2)cc1 | 47.8* | -30.6 | 26.8 | -5.6 | 12.6 | -16.3
COc1ccc(NS(=O)(=O)c2cccc(C(=O)NCC(c3ccccc3OC)N3CCCC3)c2)cc1 (stereo not given) | 18.5 | -34.2 | 20.9 | -10.2 | 1.5 | -10.2
CC1(C)[C@H]2CC=C(CN3CCC(N4CCC(C(=O)N5CCCC5)CC4)CC3)[C@@H]1C2 | 55.8* | -6.3 | 8.2 | -17.4 | 0.5 | -50.0
CCCCNc1c(-c2ccc(OC)c(SC(C)CC)c2)nc2ccc(Cl)cn12 (stereo not given) | 5.3 | -7.6 | 9.4 | -4.7 | 5.3 | -3.9
O=C(NC1CCCCC1)N1CCc2ccccc2C1 | 1.4 | -3.1 | 7.5 | -5.5 | 0.6 | -4.6
NC(c1csc(NC(=O)Nc2cccc(Cl)c2)n1)C1CCCCC1 (stereo not given) | 38.6* | 5.8 | 8.7 | 4.2 | 37.6* | 0.7
Cc1ccc2cc(NC(=O)C3(C)CCN3C(C)C)ccc2n1 (stereo not given) | 2.2 | 3.1 | 15.2 | -2.1 | 0.2 | -0.8
COc1ccc(C(=O)Nc2cc(OC)c(NC(=O)Nc3ccccc3)cc2OC)cc1 | -14.5 | 0.2 | -1.5 | -0.4 | 2.8 | 0.2
O=C(COc1cccc(Cl)c1)NNC(=S)Nc1ccccc1 | 1.4 | -7.1 | -4.6 | -1.0 | 1.4 | -0.5
SMILES | CHRM4 antagonist | M5 PAM | M5 antag | M5 ag | CHRM4 agonist | M4 PAM
O=C(Nc1ccccc1)C1CCCN(C(=O)c2ccc(F)cc2)C1 (stereo not given) | -3.7 | 1.7 | 0.9 | 0.6 | 2.2 | 22.1*
CC(=O)Nc1ccc(S(=O)(=O)N(C)CC(=O)OCC(=O)Nc2cccnc2Cl)cc1 | 26.9* | -1.1 | 4.9 | 4.0 | 0.9 | 43.1*
Oc1ccc(Cl)cc1C=Nc1ccc2c3c(cccc13)CC2 | 36.1* | -14.0 | 35.1* | 52.9* | 71.2* | -24.9
CN(CCOc1ccccc1)C(=O)C1CCC(=O)N(CCCN2CCCC2=O)C1 (stereo not given) | -0.5 | 3.3 | 1.1 | -0.9 | 1.4 | -0.8
Cc1ccc(Cl)cc1N1CCN(Cc2cc(=O)n3ccsc3n2)CC1 | -16.7 | 19.2* | -14.0 | 0.3 | 4.5 | 1.6
O=C(Cc1cccs1)Nc1cccc(-c2nc3cc4ccccc4cc3[nH]2)c1 | 15.8 | -17.7 | 27.4* | -2.3 | 8.8 | -13.4
CN(C)Cc1csc(NC(=O)Nc2ccccc2Oc2ccccc2)n1 | -8.3 | -3.5 | -3.8 | 0.1 | 6.0 | -0.1
COCCNc1nc(NCc2cccc(OC)c2OC)c2sccc2n1 | -2.0 | -7.3 | 9.3 | -0.1 | 6.3 | -3.7
CCOC(=O)[C@H]1[C@H]2COc3ccccc3[C@@H]2N2C(=O)CN(CC3CCCO3)C(=O)[C@@]12C (stereo not given in full) | -2.5 | 4.0 | -0.9 | 5.6 | 1.4 | 4.1
CN(C)Cc1cc(C(C)(C)c2ccccc2)ccc1O | 1.8 | -37.5 | 29.3* | -11.4 | 4.3 | -8.7
CCN(CC)CC(=O)N1c2ccccc2Sc2ccc(Cl)cc21 | 85.4* | -48.9 | 96.9* | -16.9 | -0.2 | -18.3
CCN(C(=O)CN1CCCCC1C)c1c(N)n(Cc2ccccc2)c(=O)[nH]c1=O (stereo not given) | -2.6 | -2.7 | 12.2 | 1.4 | 1.6 | 9.2
N#Cc1c(N)n(C2OC(CO)C(O)C2O)c2ncnc(N)c12 (stereo not given) | 4.2 | -15.3 | 6.2 | 1.7 | 0.7 | -3.0
Cn1c(=O)c2c(nc(Oc3ccc4c(c3)OCO4)n2Cc2ccc(Cl)cc2)n(C)c1=O | 7.3 | 33.3* | 0.1 | 1.2 | 0.8 | 0.7
Cn1c(N)c(C(=O)COC(=O)C2Cc3ccccc3CN2S(C)(=O)=O)c(=O)n(C)c1=O (stereo not given) | -19.8 | -5.0 | 0.1 | 1.2 | 2.0 | 14.8
COc1cccc(NC(=O)CN(C)C(=O)c2ccc(S(=O)(=O)Nc3ccccc3F)cc2)c1 | -4.1 | 0.5 | -4.8 | -1.6 | 0.9 | -0.2
